Screens (PubChem)
PGC1a acetyl inh: inhibitors of PGC1a acetylation signal, primary screen, cell-based, U2OS, AlphaScreen, inhibitor mode; AlphaScreen anti-acetyl-lysine; with virally co-expressed GCN5 acetyltransferase; inhibition, % at 15.6 µM; 350,000 compounds, 0.17% hits;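 active = every replicate shows inhibition of at least 40%; inconclusive = mean inhibition at least 40% but some replicate below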;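 also: 0% = neutral control wells and 100% = positive control wells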
HIV Env fusion: inhibitors of HIV-1 Env-driven cell-cell fusion, primary screen, HeLa-JRFL effector, CEM21 target cells, luciferase; AID 651610, 2012; 360,000 compounds, 1.1% hits; inhibition, % at 12.3 µM;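 active = mean replicate inhibition score of at least 50 and every replicate individually at or above 50; inconclusive = only one of the two criteria met; inactive = mean below 50 and not all replicates reaching 50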;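 also: 0% = plate neutral controls and 100% = maraviroc near 300 nM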
rRNA inh HTS: reduced GFP signal of wild-type E. coli, primary screen, bacterial rRNA inhibitor project, GFP/RFP fluorescence, OD600, single point; E. coli WT GFP vs humanized-ribosome RFP mutants, 24 h; hits give low values; DMSO median 0, no signal -100; GFP signal change (wild-type ribosome), % (concentration not given with the values); 350,000 compounds, 1.6% hits; AID 720706, 2013;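 active = significant combined selectivity score with lowered wild-type GFP, culture density cut under 30%, mutant RFP and density less affected; inactive = any of these conditions unmet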
PglD inh: C. jejuni PglD acetyltransferase inhibitors, primary screen, biochemical, DTNB colorimetric, single point; UDP-N-acetylbacillosamine N-acetyltransferase PglD (Campylobacter jejuni); AID 602405, 2012; inhibition, % at 12.5 µM; purified PglD enzyme, DTNB colorimetric CoA detection; 360,000 compounds, 0.098% hits; in the data active = inhibition above about 16%, passing the limit was not always enough; inconclusive = no clear call, values can overlap the other calls
DENV2 CPE: inhibitors of DENV2 cytopathic effect, primary screen, cell-based, plate reader, single concentration | DENV2-infected cells, cytopathic effect rescue | CPE inhibition, % at 9.99 µM | 350,000 compounds, 1.7% hits | AID 651640, 2012; in the data active = CPE inhibition above about 20%, passing the limit was not always enough; inconclusive = no clear call, values can overlap the other calls; tested in BHK-21 cells;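 also: 0% = median of neutral control wells and 100% = median of positive control wells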
FN deposition inh: inhibitors of fibronectin matrix deposition, primary screen, AH1F cells, Alexa488-fibronectin fluorescence, plate reader; AH1F fibroblasts, overnight; inhibition, % at 12.6 µM; 350,000 compounds, 0.086% hits; AID 743247, 2014;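 active = mean inhibition across replicates of 30% or more, regardless of how many single replicates reach that level; inconclusive = mean under 30% yet at least half of replicates reach 30%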;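 also: positive control wells lacked labelled fibronectin entirely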
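Measured by – fluorescence 485/525 nm · System – AH1F fibroblast monolayer, labelled fibronectin deposition · Amount – 10000 cells per well · Buffer or medium – serum-reduced DMEM (2% serum) · Doses – single dose, pinned · Also added – fluorescent fibronectin at 24 nM final · Schedule – 1 h cell attachment, overnight exposure to compound and label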
An asterisk follows results filed as active; ? = inconclusive; · = no result shown; [ ] = remark or other dose. Hits are enriched below; roughly 3.5% of the tested compounds scored in any of these assays.

SMILES	PGC1a acetyl inh	HIV Env fusion	rRNA inh HTS	PglD inh	DENV2 CPE	FN deposition inh
COC1=CC(=O)OC(c2cccc([N+](=O)[O-])c2)C1 (centres undefined)	·	-24.7	·	·	41.2*	-2.1
CCCNC(=O)N1C[C@H]2[C@@H](c3ccccc31)[C@@H](CO)N2C(=O)Nc1ccc(F)cc1	-8.1	·	1.7	8.1	-3.9	-12.5
CCCNC(=O)N1CC2(C1)[C@H](c1ccccc1)[C@@H](CO)N2CC1CCOCC1	-16.0	·	0.4	·	23.7*	5.5
CC(Cl)=CCn1c(NCCc2ccccc2)nc2c1c(=O)n(C)c(=O)n2C	3.3	93.6*	·	2.0	4.3	5.5
CCOc1ccc(-n2c(-c3ccccc3)c[n+]3c2CCCCC3)cc1	·	45.3	-43.0*	·	-3.4	1.7
CO[C@@H]1CN(C)C(=O)c2cc(NC(=O)Nc3ccccc3)ccc2OC[C@@H](C)N(C(=O)Nc2c(C)noc2C)C[C@H]1C	-4.5	·	-6.7	1.3	-6.7	0.6
COc1ccc(S(=O)(=O)N2CCCCCC2)cc1NC(=O)Cc1cccc(C(F)(F)F)c1	-0.8	19.3	-0.6	-2.5	110.6*	3.2
CN(C)C(=O)C[C@@H]1C=C[C@@H](NC(=O)NC2CCCCC2)[C@H](CO)O1	11.6	-22.9[16.7 µM]	-0.6	7.3	72.7*	·
Brc1ccccc1-c1nnc2sc(Cc3ccccc3)nn12	7.6	57.4*	·	2.8	·	4.8
COc1ccc(NC(=O)Nc2ccc3c(c2)C(=O)N([C@@H](C)CO)C[C@H](C)[C@@H](CN(C)C)OCCCC[C@H](C)O3)cc1	-4.2	-3.7[16.7 µM]	1.2	-2.4	-7.1	·
COc1cc(C2(c3ccc(O)c(OC)c3)C(=O)Nc3c(Br)cc(Br)cc32)ccc1O	·	-3.2	-48.2*	4.0	-5.4	7.5
CCCCS(=O)(=O)/C=C\C=C/S(=O)(=O)CCCC	97.0*	·	·	·	·	·
Cc1noc(C)c1NC(=O)Nc1ccc2c(c1)CC(=O)N([C@H](C)CO)C[C@@H](C)[C@@H](CN(C)Cc1ccc3c(c1)OCO3)O2	0.1	-37.5[16.7 µM]	0.2	·	·	·
Cc1[nH]c(=O)c(C#N)c(C)c1CCC(=O)NCc1cccc(C(F)(F)F)c1	·	6.7	6.4	3.0	27.7*	4.3
CCCCOP(=O)(c1ccc(N(C)C)cc1)C(O)c1ccc(OC)cc1 (centres undefined)	82.0*	-4.8	0.2	-1.3	-2.0	1.4
Cc1onc(-c2c(Cl)cccc2Cl)c1C(=O)NC1CCCCC1	-19.3	7.8	-40.5	2.1	7.1	-14.4
CO[C@@H]1CN(C)C(=O)c2cc(NC(=O)C3CCC3)ccc2OC[C@@H](C)N(C)C[C@H]1C	-4.7	-1.0[16.7 µM]	2.0	-2.3	1.8	-1.9
CCOc1ccc(OCc2cccc(C(=O)N/N=C/c3cccnc3)c2)cc1	-2.6	69.2*	·	1.4	·	-0.8
Cc1ccc(C23CC4CC(CC(C(N)=O)(C4)C2)C3)cc1	·	2.5	-23.4*	-2.1	?	-3.1
Cc1cccc(NS(=O)(=O)c2cccc3nsnc23)c1	-18.4	·	·	·	·	·
CCCC(=O)Nc1ccc2c(c1)C(=O)N(C)[C@H]1CC[C@H](CC(=O)NCCCN(C)C)O[C@H]1CO2	-4.1	-10.7[16.7 µM]	3.1	2.6	48.8*	-4.2
O=C(CN1C(=O)NC2(CCc3ccccc32)C1=O)c1ccc(Br)cc1 (centres undefined)	-78.2	-8.4	-24.4	-1.0	8.0	2.5
Clc1ccccc1N=C1NN=C(c2cccs2)CS1	-3.9	-47.9	-31.8*	-4.0	0.6	-2.3
CC(C)CC#Cc1ccc2c(c1)O[C@@H](CN(C)C(=O)c1ccccc1F)[C@H](C)CN([C@@H](C)CO)S2(=O)=O	5.1	?	-4.4	2.3	39.4*	·
CCC(C)(C)NC(=S)Nc1ccc(-c2nc3ccc(C)cc3s2)cc1	3.4	-114.3	·	-3.9	-2.8	-6.1
CN1CCN(C(=O)C[C@H]2CC[C@H]3[C@H](COc4ccc(NC(=O)c5ccc(F)c(F)c5)cc4C(=O)N3C)O2)CC1	-2.4	11.4[16.7 µM]	0.8	1.7	7.7	-10.7
